Screens deposited in PubChem BioAssay by several laboratories.
PostGolgi yeast = growth inhibition of a yeast mutant, post-Golgi transport screen | post-Golgi transport phenotypic cell assay | hit rate 0.9% among 98,000 | AID 739 | inhibition, % at 10 µM;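 note: yeast cells grown in 1536-well plates; yeast grown about 18 h at 30C before absorbance read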
Ecoli WT expand = blocks growth of wild type E. coli BW25113 | growth inhibition, % at 100 µM | OD600 absorbance | hit rate 0.15% among 98,000;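 active = growth inhibition above about 50% at one test dose, limit read from the data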;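 note: growth measured after 20 h incubation at 37 °C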
Cav32 inh = blocks human Cav3.2 T-type calcium channel; B-score at 10 µM; hit rate 4% among 100,000; Cav3.2-expressing cells, Fluo-4 calcium fluorescence FDSS; active compounds read low; AID 449739;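 active = single-dose well whose peak fluorescence ratio is a statistical outlier from its plate by either plate-standardised score or position-corrected B-score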
Target sequence (O95180 whole entry, looked up): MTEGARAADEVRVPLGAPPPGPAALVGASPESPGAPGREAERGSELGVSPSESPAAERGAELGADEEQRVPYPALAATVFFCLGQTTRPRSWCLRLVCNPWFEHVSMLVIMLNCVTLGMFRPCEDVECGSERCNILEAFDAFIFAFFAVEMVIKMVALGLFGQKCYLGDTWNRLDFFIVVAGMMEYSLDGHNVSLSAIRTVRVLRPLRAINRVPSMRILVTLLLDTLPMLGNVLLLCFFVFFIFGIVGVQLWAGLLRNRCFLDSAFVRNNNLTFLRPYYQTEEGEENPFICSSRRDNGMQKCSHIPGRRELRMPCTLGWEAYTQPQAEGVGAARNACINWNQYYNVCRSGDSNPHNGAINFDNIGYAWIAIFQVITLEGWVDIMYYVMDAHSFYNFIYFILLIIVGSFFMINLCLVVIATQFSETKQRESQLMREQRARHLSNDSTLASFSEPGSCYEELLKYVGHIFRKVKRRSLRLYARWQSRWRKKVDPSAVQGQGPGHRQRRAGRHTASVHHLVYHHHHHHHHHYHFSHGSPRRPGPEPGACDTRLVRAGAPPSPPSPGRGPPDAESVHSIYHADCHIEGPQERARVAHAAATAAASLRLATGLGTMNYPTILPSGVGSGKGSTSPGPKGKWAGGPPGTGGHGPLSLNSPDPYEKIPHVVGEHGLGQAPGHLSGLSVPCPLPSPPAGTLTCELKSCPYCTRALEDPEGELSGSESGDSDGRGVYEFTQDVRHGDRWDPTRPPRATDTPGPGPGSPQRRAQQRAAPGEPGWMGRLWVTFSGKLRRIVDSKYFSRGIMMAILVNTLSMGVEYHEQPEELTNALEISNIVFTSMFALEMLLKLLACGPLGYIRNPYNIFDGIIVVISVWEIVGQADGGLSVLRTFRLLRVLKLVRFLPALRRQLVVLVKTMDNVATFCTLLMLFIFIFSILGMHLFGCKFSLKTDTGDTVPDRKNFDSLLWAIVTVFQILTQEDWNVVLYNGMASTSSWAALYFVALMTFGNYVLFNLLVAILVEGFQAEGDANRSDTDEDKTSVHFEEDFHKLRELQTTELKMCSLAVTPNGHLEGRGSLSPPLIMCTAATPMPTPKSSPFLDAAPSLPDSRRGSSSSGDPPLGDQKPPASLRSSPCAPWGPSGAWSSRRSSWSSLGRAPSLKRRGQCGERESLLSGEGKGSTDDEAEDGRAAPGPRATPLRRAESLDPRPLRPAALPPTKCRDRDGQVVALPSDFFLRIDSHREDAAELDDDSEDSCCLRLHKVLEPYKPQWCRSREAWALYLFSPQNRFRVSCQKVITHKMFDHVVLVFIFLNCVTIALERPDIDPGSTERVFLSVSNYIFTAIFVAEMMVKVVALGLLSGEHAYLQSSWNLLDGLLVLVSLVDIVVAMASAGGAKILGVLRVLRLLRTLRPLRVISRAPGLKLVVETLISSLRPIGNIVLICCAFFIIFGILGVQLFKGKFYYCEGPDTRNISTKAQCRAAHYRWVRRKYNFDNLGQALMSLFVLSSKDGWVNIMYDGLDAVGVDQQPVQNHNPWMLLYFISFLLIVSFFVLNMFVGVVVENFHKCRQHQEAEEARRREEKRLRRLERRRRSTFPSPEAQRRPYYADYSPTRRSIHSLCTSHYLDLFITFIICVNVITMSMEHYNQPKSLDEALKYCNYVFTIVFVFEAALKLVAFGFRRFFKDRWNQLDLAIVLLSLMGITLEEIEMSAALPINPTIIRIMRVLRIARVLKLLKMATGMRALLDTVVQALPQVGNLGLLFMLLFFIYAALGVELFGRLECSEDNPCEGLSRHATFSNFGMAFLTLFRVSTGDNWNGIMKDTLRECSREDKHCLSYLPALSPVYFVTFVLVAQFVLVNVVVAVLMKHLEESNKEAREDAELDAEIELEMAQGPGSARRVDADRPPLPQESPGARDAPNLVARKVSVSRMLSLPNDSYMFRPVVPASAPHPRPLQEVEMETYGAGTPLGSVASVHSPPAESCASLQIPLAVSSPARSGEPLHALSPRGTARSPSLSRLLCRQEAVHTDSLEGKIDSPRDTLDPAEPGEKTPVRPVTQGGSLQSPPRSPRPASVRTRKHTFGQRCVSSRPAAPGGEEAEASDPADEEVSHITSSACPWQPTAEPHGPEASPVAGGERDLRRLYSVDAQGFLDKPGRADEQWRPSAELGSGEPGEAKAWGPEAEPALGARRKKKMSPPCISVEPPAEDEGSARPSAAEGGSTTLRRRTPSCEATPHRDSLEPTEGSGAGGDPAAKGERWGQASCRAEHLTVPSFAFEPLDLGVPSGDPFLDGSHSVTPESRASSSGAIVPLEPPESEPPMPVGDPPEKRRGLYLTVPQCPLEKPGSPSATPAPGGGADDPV
PostGolgi ctrl = growth of the yeast control strain, post-Golgi counter-screen. efflux-deficient yeast background strain, growth absorbance A615, 16 h. inhibition, % at 10 µM. hit rate 5% among 98,000
tolC growth inh = growth inhibitors of E. coli BW25113 tolC mutant; growth inhibition, % at 10 µM (by protocol); hit rate 2.2% among 65,000; AID 573; OD615;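 active = growth inhibition at or above a cutoff equal to the mean over every tested compound plus 3 SD, cut at about 60% in these data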;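 note: growth measured after 20 h incubation at 37 °C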
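System: E. coli ΔtolC::kan strain BW25113; Buffer or medium: LB broth supplemented with 50 µg/mL kanamycin; Compound: 10 µM final, single dose; Incubation: bacterial growth with compound for 20 h at 37 °C; Signal: A615 absorbance measurement; Evaluation: growth inhibition in percent.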
Active calls of the source: *; / = not tested or not shown. Compounds with a hit are over-represented: about 8.4% of the library has one in this group of screens. Cut-off read from the data, not from the text of the source, unless noted: active = inhibition above about 30%; inactive = the rest.

SMILES | PostGolgi yeast | Ecoli WT expand | Cav32 inh | PostGolgi ctrl | tolC growth inh
CCCN1C2CCCC1CC(NC(=O)Nc1ccc(C(C)C)cc1)C2 (configuration not stated) | / | / | -4.9* | / | /
O=C(N/N=C/c1cccc(Oc2ccccc2)c1)c1cccc(Br)c1 | 0.7 | -29.0 | -3.88 | 31.3* | /
Cc1ccc(OC(=O)Cn2c(C(F)(F)F)nc3ccccc32)cc1 | 5.6 | 0.0 | -0.555 | 2.8 | /
Cc1nc2ccccc2n1CC(O)Cn1c2ccccc2c2ccccc21 (configuration not stated) | -3.5 | 2.0 | -1.28 | 21.3 | /
CC1CCCCC1NC(=O)COC(=O)c1ccccc1NC(=O)c1ccco1 (configuration not stated) | 2.4 | -2.0 | -1.72 | 7.4 | /
Cc1ccccc1N(CC(=O)NCCc1ccccc1)C(=O)c1ccc(N2CCCC2)nc1 | -3.9 | -8.0 | -4.77* | 4.1 | 20.0
Cc1ccccc1N1CCN(S(=O)(=O)c2ccccc2)CC1 | / | / | -4.62* | / | /
COc1ccccc1N1CCN(C(=O)C2CCN(S(=O)(=O)c3ccc(Cl)cc3)CC2)CC1 | 3.7 | -7.0 | -1.6 | 27.2 | 8.9
CCOC(=O)C1CCN(C(=O)COc2ccc(S(=O)(=O)NC(C)C)cc2)CC1 | 13.6 | -2.0 | -1.16 | -6.0 | -6.7
O=C(NC(=S)N1CCCCC1)C12CC3CC(CC(C3)C1)C2 | 20.7 | 3.0 | 0.692 | 33.3* | /
c1ccc2c(c1)ncn2CCC1CCCCC1 | -1.1 | 21.0 | -0.761 | 80.5* | 48.4
COc1ccc(CN(C(=S)Nc2ccccc2)C2CC(=O)N(c3ccc(F)cc3)C2=O)cc1 (configuration not stated) | -3.2 | 16.0 | -0.322 | 15.3 | /
C[C@@H](C(=O)Nc1ccc2ccccc2c1)[C@@H]1C[C@@]1(C)[C@@H](NC(=O)c1ccccc1)c1ccccc1 | / | / | -3.92* | / | /
COc1ccc(N(CC(=O)NCCSCc2c(F)cccc2Cl)S(C)(=O)=O)cc1OC | 2.2 | 3.0 | 0.534 | -3.6 | /
COc1ccc(C(c2nnnn2Cc2ccccc2)N2CCN(c3nc4ccccc4s3)CC2)cc1 (configuration not stated) | 9.9 | -17.0 | -4.83* | 23.5 | 3.8
CC1CCCC(NC(=O)CSc2nnnn2C)C1C (configuration not stated) | -4.2 | -2.0 | -4.68* | -0.5 | -4.4
Cc1ccc(CN2C(=O)CSc3ccc(C(=O)NCCN4CCOCC4)cc32)cc1 | 6.3 | -9.0 | 0.0247 | 1.8 | -7.6
OC(Cn1cncn1)c1ccc(Cl)cc1Cl (configuration not stated) | 77.7* | 9.0 | -0.0933 | 40.1* | -13.7
Cc1nc(C)c(C(=O)C2=C(O)C(=O)N(CCCn3ccnc3)C2c2ccc(Cl)cc2)s1 (configuration not stated) | -3.6 | -11.0 | 0.372 | -0.5 | -11.1
Cc1sc2nc(SCC(=O)c3cc(C)n(CC4CCCO4)c3C)n(C(C)C)c(=O)c2c1C (configuration not stated) | -3.9 | -3.0 | -4.09* | 30.4* | -1.1
O=C(NCCN1CCCC1)c1ccc(CS(=O)(=O)c2c(Cl)cccc2Cl)o1 | 1.9 | 6.0 | -0.0986 | 2.0 | -3.9
COC(=O)c1ccc(C)c(NC(=O)CN(c2cc(OC)ccc2OC)S(C)(=O)=O)c1 | 16.0 | -2.0 | 0.406 | 7.3 | 8.8
COc1ccccc1N1CCN(C(=O)CN(c2ccccc2OC)S(=O)(=O)c2ccccc2)CC1 | -17.0 | -5.0 | -0.375 | 4.1 | 27.0
O=C(Cn1nnc(-c2ccccc2)n1)N=Nc1c(O)[nH]c2ccccc12 | 4.8 | 5.0 | 1.07 | -1.6 | /
COc1cc(C)c(Cl)cc1S(=O)(=O)n1cnc2ccccc21 | 8.2 | -13.0 | -0.56 | 7.8 | /
SMILES | PostGolgi yeast | Ecoli WT expand | Cav32 inh | PostGolgi ctrl | tolC growth inh
CCCc1cc(C(=O)NNC(=S)NCc2ccccc2)cs1 | 14.7 | 1.0 | -7.29* | 8.7 | /
CCCOc1ccc2c3c(c(=O)oc2c1OCCC)CCCC3 | -4.7 | 0.0 | -2.12 | 55.8* | /
COc1cc2oc3ccccc3c2cc1N(CC(=O)N(C)C)S(=O)(=O)c1ccccc1 | 2.8 | -1.0 | -2.37 | -2.0 | /
CC1=CC(C)(C)N(C(=O)c2ccc(F)cc2)c2cc3c(cc21)OCO3 | 7.9 | -3.0 | / | 28.6 | 86.8*
NC(=O)C(c1ccc(Cl)cc1)c1ccc(Sc2ccc(Cl)cc2)nn1 (configuration not stated) | -1.8 | 3.0 | -4.29* | 10.3 | /
COc1c(S(=O)(=O)N2CCN(c3ccc(F)cc3)CC2)ccc(Cl)c1Cl | 8.3 | -11.0 | -1.93 | 28.8 | /
O=C(c1ccc(Br)cc1)c1cc([N+](=O)[O-])ccc1N1CCCCC1 | 1.8 | -9.0 | -3.63* | 15.4 | /
CC(C)(C)NC(=O)CN(C(=O)Cn1nnc(-c2ccccc2F)n1)c1cccc2c1CCCC2 | 11.8 | -5.0 | -3.09* | -2.1 | /
CCC(NC(=O)c1cccc(Cn2cc([N+](=O)[O-])cn2)c1)c1ccc(C(C)C)cc1 (configuration not stated) | -5.3 | -16.0 | -4.3* | 8.4 | /
Cc1nn2c(N3CCOCC3)c3c(nc2c1-c1ccccc1)CCCC3 | 0.6 | 1.0 | 2.75 | 78.7* | 7.0
OC(CN1CCN(c2ccccc2)CC1)Cn1c2ccccc2c2ccccc21 (configuration not stated) | -0.6 | -11.0 | 0.299 | 36.5* | /
COc1ccc(S(=O)(=O)Nc2ccccc2OC)cc1C | -1.1 | -3.0 | -0.0476 | 9.4 | 6.4
NS(=O)(=O)c1cc2c(cc1Cl)NC=NS2(=O)=O | / | / | 0.178 | / | 20.8
CN(C)NC(=O)c1ccsc1NC(=O)c1ccc(S(=O)(=O)N(C)C)cc1 | / | / | 0.492 | / | /
O=c1[nH]c2ccccc2n1Cc1ccc(Cl)cc1 | 5.9 | 19.0 | -3.23 | 9.0 | /
O=C(NCCN1CCCC1)C1(S(=O)(=O)c2ccc(Cl)cc2)CC1 | 8.9 | 2.0 | 0.553 | 37.9* | -1.6
COC(=O)CSC1=C(C#N)C(c2ccsc2)CC(=O)N1 (configuration not stated) | / | / | 0.979 | / | /
O=C(/C=C/c1cccs1)N1CCC2(CC1)Oc1ccc(Cl)cc1C(=O)C21CC(c2cccnc2)=NO1 (configuration not stated) | / | / | 0.174 | / | /
CCOc1ccccc1CNC(=O)c1cc2oc3ccccc3c2n1CC | -6.7 | -12.0 | -5.04* | 30.6* | /
CCOC(=O)c1c(NC(=O)CSc2nnc(-c3ccco3)o2)sc(C)c1C | 5.4 | -5.0 | -2.96 | 7.3 | /
Cc1ccc(Cl)cc1N1CCN(C(=O)C2CCN(c3nnc(-n4cccc4)s3)CC2)CC1 | -0.8 | 5.0 | -8.22* | 21.6 | 17.2
